Assay results: ChEMBL document CHEMBL1152172, “Synthesis and biological activities of novel nonpeptide angiotensin II receptor antagonists based on benzimidazole derivatives bearing a heterocyclic ring” (Bioorg Med Chem, 2008)
Active and inactive are the calls of the source. The rule behind the calls is not given here.

Key:
Canis familiaris [1] = assay: Antihypertensive activity against angiotensin II-induced pressor response in conscious normotensive Beagle dog assessed as rate of change of mean arterial blood pressure at 2.13 mg/kg, po after 1 hr; assay type: functional, Canis lupus familiaris, Artery
Procedure, shortened: (§1)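 Conscious normotensive Beagle dogs, 6–7 per group. Baseline BP and heart rate recorded once stable, then test compound given orally at 2.13 mg/kg. BP and heart rate read 1 h after dosing, then AngII 0.45 µg/kg iv, with waveforms recorded 1 min after injection. Values given as rate of change relative to pre-model baseline (100%), with SEM.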

Canis familiaris [2] = assay: Antihypertensive activity against angiotensin II-induced pressor response in conscious normotensive Beagle dog assessed as decrease in basal heart rate at 2.13 mg/kg, po after 1 hr; assay type: functional, organism-based; design: dose 2.13 mg/kg; conditions: Canis lupus familiaris; procedure, shortened: as §1
Canis familiaris [3] = assay: Antihypertensive activity against angiotensin II-induced pressor response in conscious normotensive Beagle dog assessed as rate of change of mean systolic blood pressure at 2.13 mg/kg, po after 1 hr; assay type: functional, Canis lupus familiaris, Artery; procedure, shortened: as §1
Canis familiaris [4] = assay: Antihypertensive activity against angiotensin II-induced pressor response in conscious normotensive Beagle dog assessed as rate of change of mean diastolic blood pressure at 2.13 mg/kg, po after 1 hr; assay type: functional, Canis lupus familiaris, Artery; procedure, shortened: as §1

SMILES	Activity (Canis familiaris [1])	Activity (Canis familiaris [2])	Activity (Canis familiaris [3])	Activity (Canis familiaris [4])
CCCc1nc2c(C)cc(-c3nc4ccccc4n3C)cc2n1Cc1ccc(-c2ccccc2-c2ncn[nH]2)cc1	103.37%	inactive	103.8%	103.14%
CCCc1nc2c(C)cc(-c3nc4ccccc4n3C)cc2n1Cc1ccc(-c2ccccc2-c2ncc(Cl)[nH]2)cc1	95.43%	Active	95.75%	95.28%
CCCc1nc2c(C)cc(-c3nc4ccccc4n3C)cc2n1Cc1ccc(-c2ccccc2C2=NCCN2)cc1	97.43%	Active	96.75%	95.28%
CCCc1nc2c(C)cc(-c3nc4ccccc4n3C)cc2n1Cc1ccc(-c2ccccc2-c2ncc[nH]2)cc1	98.11%	Active	98.67%	97.96%
CCCc1nc2c(C)cc(-c3nc4ccccc4n3C)cc2n1Cc1ccc(-c2ccccc2C(=O)O)cc1	96.13%	–	95.78%	96.15%
